Reference: ChEMBL document CHEMBL1177652 (Bioorg Med Chem, 2010)

What was measured:
Acetylcholinesterase = Acetylcholinesterase (Homo sapiens, UniProt P22303); assay: Inhibition of human whole RBC AChE pretreated for 30 mins by Ellman technique
Cholinesterase = Cholinesterase (Homo sapiens, UniProt P06276); assay: Inhibition of human plasma BChE pretreated for 30 mins by Ellman technique; format: cell-free
Rattus norvegicus [1] = assay: Ex vivo inhibition of cholinesterase in Fischer-344 rat plasma at 10 mg/kg, ip after 60 mins by spectrophotometric analysis; format: functional; conditions: Fischer-344, Plasma, 1 h, route intraperitoneal
In short: (§1)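 Anesthetized rats given 10 mg/kg i.p.; predrug blood for resting activity, then samples 5 min to 24 hr, centrifuged, plasma frozen at −80° C. Thawed plasma (10 ul) in 0.1 M sodium phosphate pH 7.4 ± iso-OMPA, then DTNB plus S-butyrylthiocholine; 412 nm read 20 min later, r.t., duplicates. Iso-OMPA-sensitive difference expressed as percent of predrug level.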

Rattus norvegicus [2] = assay: Ex vivo inhibition of cholinesterase in Fischer-344 rat plasma at 10 mg/kg, ip after 24 hrs by spectrophotometric analysis; format: functional; conditions: Fischer-344, Plasma, route intraperitoneal; in short: as §1
Rattus norvegicus [3] = assay: Toxicity in Fischer-344 rat assessed as tremor at 10 mg/kg, ip; format: organism-based; parameters: dose 10 mg/kg, route intraperitoneal; conditions: in vivo
Rattus norvegicus [4] = assay: Toxicity in Fischer-344 rat assessed as lacrimation and salivation at 10 mg/kg, ip; format: organism-based; parameters: dose 10 mg/kg, route intraperitoneal; conditions: in vivo

Cholinesterase, sequence (P06276 whole entry): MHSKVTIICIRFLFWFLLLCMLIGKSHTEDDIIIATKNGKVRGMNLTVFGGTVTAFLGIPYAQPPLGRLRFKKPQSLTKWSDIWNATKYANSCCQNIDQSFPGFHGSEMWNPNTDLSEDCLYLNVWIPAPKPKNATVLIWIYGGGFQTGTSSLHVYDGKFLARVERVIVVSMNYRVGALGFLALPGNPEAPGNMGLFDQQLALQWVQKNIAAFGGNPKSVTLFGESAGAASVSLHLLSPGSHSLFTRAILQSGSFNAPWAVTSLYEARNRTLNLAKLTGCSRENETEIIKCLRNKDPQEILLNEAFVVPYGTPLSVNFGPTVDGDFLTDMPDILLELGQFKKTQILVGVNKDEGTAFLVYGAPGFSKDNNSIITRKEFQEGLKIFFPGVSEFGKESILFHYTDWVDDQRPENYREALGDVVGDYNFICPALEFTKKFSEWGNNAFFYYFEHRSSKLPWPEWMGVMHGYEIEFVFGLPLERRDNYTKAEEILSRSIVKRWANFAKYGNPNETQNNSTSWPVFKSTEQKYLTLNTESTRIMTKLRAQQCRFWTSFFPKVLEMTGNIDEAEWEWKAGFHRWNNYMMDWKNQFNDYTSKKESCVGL
Acetylcholinesterase, sequence (P22303 whole entry): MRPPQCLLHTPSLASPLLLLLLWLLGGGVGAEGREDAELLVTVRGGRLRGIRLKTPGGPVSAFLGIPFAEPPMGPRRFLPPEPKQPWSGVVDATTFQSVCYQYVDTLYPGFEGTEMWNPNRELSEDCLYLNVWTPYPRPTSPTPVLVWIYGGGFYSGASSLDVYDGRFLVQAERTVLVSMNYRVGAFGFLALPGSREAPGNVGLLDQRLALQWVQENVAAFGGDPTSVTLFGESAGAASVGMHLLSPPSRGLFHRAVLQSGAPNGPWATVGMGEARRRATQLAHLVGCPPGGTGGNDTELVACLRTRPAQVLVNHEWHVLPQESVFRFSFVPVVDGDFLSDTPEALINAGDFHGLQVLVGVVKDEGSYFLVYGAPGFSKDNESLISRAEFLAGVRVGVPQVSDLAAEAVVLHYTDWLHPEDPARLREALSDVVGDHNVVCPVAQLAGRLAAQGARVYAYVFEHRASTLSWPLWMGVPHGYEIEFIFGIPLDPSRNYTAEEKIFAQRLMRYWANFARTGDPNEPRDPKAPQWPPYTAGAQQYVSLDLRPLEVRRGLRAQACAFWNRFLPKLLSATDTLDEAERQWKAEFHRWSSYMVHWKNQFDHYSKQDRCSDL

Row | Structure (SMILES) | IC50 (Acetylcholinesterase) [nM] | IC50 (Cholinesterase) [nM] | other results
1 | CN(C)c1cccc(OC(=O)Nc2ccccc2)c1 | 2500 | 18000 | 
2 | C[N+](C)(C)c1cccc(OC(=O)Nc2ccccc2)c1 | 1870 | 18000 | 
3 | Cc1ccccc1NC(=O)Oc1ccc2c(c1)[C@]1(C)CC[N+](C)(C)C1N2C (some centres not stated) | 14.6 |  | 
4 | CC(C)c1ccc(NC(=O)Oc2ccc3c(c2)[C@]2(C)CC[N+](C)(CCc4ccccc4)C2N3C)cc1 (some centres not stated) | 300 |  | 
5 | O=C(Nc1ccccc1)Oc1cccnc1 | > 30000 | > 30000 | 
6 | C[n+]1cccc(OC(=O)Nc2ccccc2)c1 | > 30000 |  | 
7 | CNC(=O)Oc1ccc2c(c1)[C@]1(C)CC[N+](C)(C)C1N2C (some centres not stated) | 26.1 |  | 
8 | CN1c2ccc(OC(=O)Nc3ccccc3)cc2[C@]2(C)CC[N+](C)(C)C12 (some centres not stated) | 25.4 |  | 
9 | CC(C)c1ccc(NC(=O)Oc2ccc3c(c2)[C@]2(C)CC[N+](C)(C)C2N3C)cc1.[Br-] (some centres not stated) | 145 |  | inhibition in vivo at 10 mg/kg (Rattus norvegicus [1]): 66%; inhibition in vivo at 10 mg/kg (Rattus norvegicus [2]): 33%; Activity (Rattus norvegicus [3]): Non-toxic; Activity (Rattus norvegicus [4]): Non-toxic
10 | CN(C)C(=O)Oc1cccc([N+](C)(C)C)c1 [NEOSTIGMINE METHYLSULFATE] |  | 60 | 
